Compound activity (PubChem BioAssay)
Hits are enriched below; roughly 3% of the tested compounds scored in any of these assays.
UBC13 inh: blocks human UBC13 polyubiquitin chain formation. P61088. TR-FRET. inhibition, % at 20 µM. 330,000 compounds, 0.47% hits. AID 485273; in the data active = inhibition above about 45%, passing the limit was not always enough
Target sequence (P61088 whole entry, looked up): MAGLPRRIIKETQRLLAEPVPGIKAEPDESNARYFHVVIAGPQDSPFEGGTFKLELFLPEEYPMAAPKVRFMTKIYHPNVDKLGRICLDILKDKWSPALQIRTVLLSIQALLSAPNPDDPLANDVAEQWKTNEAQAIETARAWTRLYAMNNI
SENP6 inh: SENP6 protease inhibition. Q9GZR1. Recombinant SENP6 catalytic domain, aminoluciferin luminescence. inhibition, % at 10 µM. 330,000 compounds, 1.8% hits;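 active = inhibition above about 50% at the single tested dose, limit read from the data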
Target sequence (Q9GZR1 628-1112 limits assumed): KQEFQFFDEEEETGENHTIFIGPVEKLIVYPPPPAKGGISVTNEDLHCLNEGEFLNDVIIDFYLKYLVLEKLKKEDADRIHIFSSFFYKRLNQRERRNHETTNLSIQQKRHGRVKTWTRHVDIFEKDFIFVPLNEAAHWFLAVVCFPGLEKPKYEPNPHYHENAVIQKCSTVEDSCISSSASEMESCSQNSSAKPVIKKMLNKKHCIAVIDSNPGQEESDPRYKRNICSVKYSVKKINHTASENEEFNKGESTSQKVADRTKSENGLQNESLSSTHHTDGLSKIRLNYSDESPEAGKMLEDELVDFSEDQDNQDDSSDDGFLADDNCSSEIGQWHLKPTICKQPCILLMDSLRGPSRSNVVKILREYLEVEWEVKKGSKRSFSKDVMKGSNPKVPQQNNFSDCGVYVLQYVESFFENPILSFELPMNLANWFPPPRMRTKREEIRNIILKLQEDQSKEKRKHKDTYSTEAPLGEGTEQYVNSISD
SENP8 block-1: blocks the human protease SENP8 | inhibition, % at 10 µM | 330,000 compounds, 1.2% hits | purified SENP8, Z-RLRGG-aminoluciferin cleavage, luminescence | AID 2540; in the data active = inhibition above about 50%
SENP8 block-2: inhibitors of human SENP8 protease. Q96LD8. recombinant SENP8, Nedd8 substrate fluorescence. inhibition, % at 20 µM. 360,000 compounds, 0.64% hits; in the data active = inhibition mostly above about 40%, no sharp cut-off; inactive = mostly below about 27%
Apaf-1 inh: blocks human Apaf-1 apoptosome activity. O14727. reconstituted apoptosome caspase-3 activity, DEVD-Rh110 fluorescence. inhibition, % at 20 µM. 330,000 compounds, 0.71% hits. AID 489030; active = inhibition of at least 40% at 20 µM
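Material: reconstituted apoptosome with Apaf-1, cytochrome c, caspase-9, procaspase-3, dATP / Buffer or medium: pH 7.5 Hepes buffer with CHAPS, BSA, DTT / Also added: cytochrome c with DEVD-Rh110 / Schedule: compound with Apaf-1, dATP, procaspase-3 30 min, then 50 min reaction, room temperature / Technique: rhodamine 110 fluorescence at Ex 480/Em 540 nm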
SENP7 inh: SENP7 protease inhibition; Q9BQF6; recombinant SENP7, Z-RLRGG-aminoluciferin luminescence, 40 min; inhibition, % at 5 µM; 330,000 compounds, 1.5% hits;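 active = inhibition above about 50% at the single test dose, limit read from the data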
Apaf-1 inh conf2: Apaf-1 inhibition, single-dose confirmed. shares compounds with Apaf-1 inh. reconstituted apoptosome, caspase-3 DEVD-Rh110 fluorescence. inhibition, % at 20 µM. 1,800 compounds, 25% hits. AID 504614;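 active = mean inhibition of at least 40% at 20 µM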
Rh110 interf inh: counter-screen for Apaf-1 inhibitors: fluorescence interference; shares compounds with Apaf-1 inh; Rh110 fluorescence interference, quenched caspase reaction; activation (fluorescence interference), % at 20 µM; 1,800 tested, under 10 active; AID 504615;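 active = signal rise of 40% or more at 20 µM, treated as a fluorescence artifact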
Apaf1 inh interf: shows fluorescence interference in the Apaf-1 inhibitor assay format; 460 tested, under 10 active; AID 588538; shares compounds with Apaf-1 inh; IC50, µM; fluorescence interference counterscreen, Apaf-1 assay format; call rule not given here
Each line names hits and unclear results; the compound was inactive in the other large screens (follow-up assays come after a bar, where shown); ! = a repeat was not active.

CCCCOc1ccc(C(=O)NCC(=O)NCC(c2cccs2)N2CCOCC2)cc1 (centres undefined)	Apaf-1 inh 41 | Apaf-1 inh conf2 42 | Rh110 interf inh inactive | Apaf1 inh interf inactive
Nc1ccc2nc(-c3ccccc3)c(-c3ccccc3)nc2c1	Apaf-1 inh 64.6 | Apaf-1 inh conf2 inactive | Rh110 interf inh inactive
CC(=O)C1=C(c2cccc([N+](=O)[O-])c2)N(C(C)=O)n2c(C)nnc2S1	Apaf-1 inh 44 | Apaf-1 inh conf2 inactive | Rh110 interf inh inactive
COCCNC(=O)/C(C#N)=C/c1cccc(/C=C(\C#N)C(=O)NCCOC)c1	none (no result: UBC13 inh, SENP6 inh, SENP8 block-1, Apaf-1 inh, SENP7 inh)
O=C(O)c1cc(-c2ccccc2)n(-c2ccc(Cl)cc2)n1	none
Cc1[nH]n(-c2ccccc2)c(=O)c1/C=N\NC(=O)C1COc2ccccc2O1 (centres undefined)	Apaf-1 inh 54 | Apaf-1 inh conf2 65 | Rh110 interf inh inactive | Apaf1 inh interf inactive
CCOC(=O)c1cc(C(=O)c2cccs2)n2ccc(C(C)=O)cc12	Apaf-1 inh 42.3 | Apaf-1 inh conf2 inactive | Rh110 interf inh inactive
COc1ccc(C2=NN(c3ccccc3)C(=O)/C2=C\c2ccc(O)c(OC)c2)cc1	SENP8 block-2 55, Apaf-1 inh 90 | Apaf-1 inh conf2 inactive | Rh110 interf inh inactive
Cc1ccc(-c2nc(N3CCN(C)CC3)c3ccccc3n2)cc1	none
C=CCn1c(COc2cccc(C)c2)nnc1SC(C)C(=O)NC1CC1 (centres undefined)	Apaf-1 inh 41.2 | Apaf-1 inh conf2 46.9 | Rh110 interf inh inactive | Apaf1 inh interf inactive
Cc1cc(C(=O)OCC(=O)Nc2c(Cl)cccc2C(F)(F)F)c(C)o1	none
CCCc1cc(NC(=O)COC(=O)c2nccnc2N)n(-c2ccccc2)n1	none
Nc1ccc2ncccc2c1	Apaf-1 inh 85.5 | Apaf-1 inh conf2 inactive | Rh110 interf inh inactive
CCOC(=O)C(C(=O)OCC)c1cc(Br)c2noc3c2c1C(=O)c1ccccc1-3	SENP6 inh 65, SENP8 block-2 87, Apaf-1 inh 89 | Apaf-1 inh conf2 74 | Rh110 interf inh inactive | Apaf1 inh interf inactive
O=C(CCn1cccn1)Nc1ccc(-c2ccno2)cc1	none
Cc1nc(Cl)sc1C(=O)Nc1ccc(F)cc1	none (no result: UBC13 inh, SENP6 inh, SENP8 block-1, Apaf-1 inh, SENP7 inh)
COc1ccc(C(=O)NCCN2CCC(n3c(=O)[nH]c4ccccc43)CC2)cc1F	none (no result: UBC13 inh, SENP6 inh, SENP8 block-1, Apaf-1 inh, SENP7 inh)
Cc1nc2sc(-c3ccccc3)cc2c(=O)n1/N=C/N(C)C	none
Cc1ccc(CS(=O)(=O)Cc2ccc(C(=O)NCCc3ccccc3)o2)cc1	none
CCN1CCN(Cc2ccc(NC(=O)c3ccc(C)c(NC(=O)c4csc(-c5ccncc5)n4)c3)cc2C(F)(F)F)CC1	Apaf-1 inh 58.5 | Apaf-1 inh conf2 inactive | Rh110 interf inh inactive
c1ccc(-c2noc(COc3ccc4c(c3)OCO4)n2)cc1	none
O=C1C(NS(=O)(=O)c2cccs2)=C(N2CCN(Cc3ccccc3)CC2)C(=O)c2ccccc21	Apaf-1 inh 51 | Apaf-1 inh conf2 inactive | Rh110 interf inh inactive
Cc1[nH]n(-c2ccccc2)c(=O)c1/C=N/NC(=O)c1cccc([N+](=O)[O-])c1	SENP8 block-2 52, Apaf-1 inh 56 | Apaf-1 inh conf2 53 | Rh110 interf inh inactive | Apaf1 inh interf inactive
c1ccc(SCc2nc3ccccc3[nH]2)cc1	none
Brc1ccc(-c2nc(-c3cccnc3)no2)o1	none
Oc1ccccc1-c1nc2c3ccccc3c3ccccc3c2[nH]1	none (no result: UBC13 inh, SENP6 inh, SENP8 block-1, Apaf-1 inh, SENP7 inh)
CC(C)C[C@H]1CNC(=O)C(=O)N1C[C@@H]1CCCN1C[C@H](Cc1ccccc1)N1C[C@H](Cc2ccccc2)N(CCc2ccccc2)C(=O)C1=O	none (no result: UBC13 inh, SENP6 inh, SENP8 block-1, Apaf-1 inh, SENP7 inh)
COc1ccc(C(=O)OCC(=O)NC2CCCCCCC2)cc1OC	none
CCN(CC)CCN(C(=O)c1ccc(CN2CCCCC2)o1)C(C(=O)NC1CCCCC1)c1ccc(F)cc1 (centres undefined)	none
CN(C)c1ccnc2c[cH-]cc12.[Fe].c1ccc(-[c-]2[c-](-c3ccccc3)[c-](-c3ccccc3)[c-](-c3ccccc3)[c-]2-c2ccccc2)cc1 (centres undefined)	Apaf-1 inh 47.2! | Apaf-1 inh conf2 inactive | Rh110 interf inh inactive
Cc1ccc2c(c1)c1cccc3c1n2CCN3CCC(N)=O	Apaf-1 inh 51 | Apaf-1 inh conf2 inactive | Rh110 interf inh inactive
COc1ccc(C(=O)CSc2ccc(-c3ccccc3)nn2)cc1	none
CCCC[n+]1ccn(C2=C([O-])c3ccccc3C(=O)/C2=N\S(=O)(=O)c2ccc(Br)cc2)c1	SENP8 block-2 74, Apaf-1 inh 59 | Apaf-1 inh conf2 68 | Rh110 interf inh inactive | Apaf1 inh interf inactive
c1csc(-c2nc3c4ccccc4c4ccccc4c3[nH]2)c1	Apaf-1 inh 44 | Apaf-1 inh conf2 inactive | Rh110 interf inh inactive
Oc1cccc(C=NCc2ccccc2)c1O	SENP8 block-2 54.2, Apaf-1 inh 81.8 | Apaf-1 inh conf2 inactive | Rh110 interf inh inactive
Cc1cccc(-n2ncc3c(N4CCC5(CC4)OCCO5)ncnc32)c1	none
C/C(=N\NC(=O)Cc1cc(=O)[nH][nH]1)c1cccc([N+](=O)[O-])c1	Apaf-1 inh 51 | Apaf-1 inh conf2 inactive | Rh110 interf inh inactive
O=C(CSc1nncs1)Nc1ccc2[nH]c(=O)[nH]c2c1	none
COc1cc(OC)c(OC)cc1/C=C/c1cc(C(=O)O)c2ccccc2n1	none
Cc1[nH]n(-c2ccccc2)c(=O)c1C(=O)c1ccccc1	Apaf-1 inh 61.0 | Apaf-1 inh conf2 inactive | Rh110 interf inh inactive
COC(=O)/C=C/CC(C)OS(N)(=O)=O (centres undefined)	none
CC(=O)Oc1ccc(/C=C2/C(=O)N(c3ccccc3)N=C2C)cc1	SENP8 block-2 45, Apaf-1 inh 91 | Apaf-1 inh conf2 inactive | Rh110 interf inh inactive
COc1cc(N)c(Cc2nccc3cc(OC)c(OC)cc23)cc1OC	Apaf-1 inh 47 | Apaf-1 inh conf2 inactive | Rh110 interf inh inactive
COCCN(Cc1ccccc1)C(=O)c1cccc(S(=O)(=O)N2CCN(c3ccccc3)CC2)c1	Apaf-1 inh 43 | Apaf-1 inh conf2 42 | Rh110 interf inh inactive | Apaf1 inh interf inactive
CC(C)C[C@@H]1CN=C(N)N1C[C@@H]1CCCN1C[C@@H](C(C)C)N1C[C@@H](Cc2ccccc2)N(CCc2ccc(Cl)c(Cl)c2)C1=N	Apaf-1 inh 63 | Apaf-1 inh conf2 inactive | Rh110 interf inh inactive
CCN=c1scc(-c2ccc(F)cc2)n1/N=C/c1ccccn1	none
N/C(=N/OC(=O)c1cccc([N+](=O)[O-])c1)c1cccc([N+](=O)[O-])c1	none
Cc1nc2ccccc2c(=O)n1NC(=O)c1ccc(C(C)(C)C)cc1	none
COCCN(Cc1ccccc1)C(=O)C1CCN(S(=O)(=O)c2ccc3c(c2)OCCO3)CC1	Apaf-1 inh 49 | Apaf-1 inh conf2 inactive | Rh110 interf inh inactive
CCCCSc1ccc2nc(-c3ccc(C#N)cc3)cn2c1	none
